Experimental data reported in ChEMBL document CHEMBL2163190, “Synthesis and evaluation of substituted chroman-4-one and chromone derivatives as sirtuin 2-selective inhibitors” (J Med Chem, 2012).
Calls of active or inactive are those of the source. The calls are words filed in the database; no cut-off is given here.

What was measured:
[1] = target: T1, NAD-dependent protein deacetylase sirtuin-1 (Homo sapiens) (UniProt Q96EB6); test: Inhibition of recombinant GST-tagged SIRT1 preincubated at 200 uM for 5 mins measured after 1hr by Fluor de Lys-based fluorescence assay
T1 sequence (whole entry): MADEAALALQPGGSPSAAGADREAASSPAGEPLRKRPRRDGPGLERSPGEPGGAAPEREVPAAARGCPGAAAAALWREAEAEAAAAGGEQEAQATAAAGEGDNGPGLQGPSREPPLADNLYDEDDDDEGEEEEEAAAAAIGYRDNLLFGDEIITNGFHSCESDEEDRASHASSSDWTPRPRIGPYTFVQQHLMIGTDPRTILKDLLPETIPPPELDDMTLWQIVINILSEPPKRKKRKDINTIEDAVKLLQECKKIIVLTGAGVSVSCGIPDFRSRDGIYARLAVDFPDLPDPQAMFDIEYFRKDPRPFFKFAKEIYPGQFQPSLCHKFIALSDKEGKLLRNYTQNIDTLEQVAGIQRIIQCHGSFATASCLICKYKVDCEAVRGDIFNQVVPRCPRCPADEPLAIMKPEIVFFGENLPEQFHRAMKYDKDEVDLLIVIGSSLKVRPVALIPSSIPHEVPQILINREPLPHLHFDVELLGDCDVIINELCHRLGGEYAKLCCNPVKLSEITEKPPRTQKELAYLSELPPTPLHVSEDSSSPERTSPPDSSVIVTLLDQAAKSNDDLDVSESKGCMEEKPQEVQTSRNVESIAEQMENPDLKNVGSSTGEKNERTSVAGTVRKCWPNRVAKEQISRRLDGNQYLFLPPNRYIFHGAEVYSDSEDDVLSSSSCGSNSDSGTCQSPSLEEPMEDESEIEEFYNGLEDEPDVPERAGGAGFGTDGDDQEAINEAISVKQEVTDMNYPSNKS
Method in brief: (§1)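 Fluor de Lys assay with compound at 200 μM in DMSO. […] Substrate was used at 0.7 Km and NAD+ at 0.9 Km. Preincubated 5 min at RT, then enzyme for 1 h at 37 °C, then developer/nicotinamide for 45 min at 37 °C. Read at ex 355/em 460 nm.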

[2] = target: T2, NAD-dependent protein deacetylase sirtuin-2 (Homo sapiens, UniProt Q8IXJ6); test: Inhibition of human recombinant GST-tagged SIRT2 preincubated for 5 mins measured after 1 hr by Fluor de Lys-based fluorescence assay
T2 sequence (Q8IXJ6 whole entry): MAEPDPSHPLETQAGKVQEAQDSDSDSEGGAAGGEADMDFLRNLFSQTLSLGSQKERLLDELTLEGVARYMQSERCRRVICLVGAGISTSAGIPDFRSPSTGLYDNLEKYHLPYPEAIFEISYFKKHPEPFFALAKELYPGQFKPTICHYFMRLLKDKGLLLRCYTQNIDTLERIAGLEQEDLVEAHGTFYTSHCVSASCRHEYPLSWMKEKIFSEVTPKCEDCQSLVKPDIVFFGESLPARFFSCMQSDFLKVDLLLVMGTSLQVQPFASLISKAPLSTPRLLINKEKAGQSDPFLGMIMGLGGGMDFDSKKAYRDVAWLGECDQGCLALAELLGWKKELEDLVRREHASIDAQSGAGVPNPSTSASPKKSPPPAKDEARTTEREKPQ
Method in brief: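 Fluorogenic GST-SIRT2 assay using KI179 at 0.7 Km and NAD+ at 0.9 Km, in BSA-supplemented HDAC buffer. Compound, substrate and NAD+ were preincubated 5 min at RT, then enzyme added for 1 h at 37 °C, followed by developer/nicotinamide for 45 min at 37 °C. Fluorescence read at 355/460 nm.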

[3] = target: T3, NAD-dependent protein deacetylase sirtuin-3, mitochondrial (Homo sapiens) (UniProt Q9NTG7); test: Inhibition of recombinant His-tagged SIRT3 preincubated at 200 uM for 5 mins measured after 1hr by Fluor de Lys-based fluorescence assay; method in brief: as §1
T3 sequence (whole entry): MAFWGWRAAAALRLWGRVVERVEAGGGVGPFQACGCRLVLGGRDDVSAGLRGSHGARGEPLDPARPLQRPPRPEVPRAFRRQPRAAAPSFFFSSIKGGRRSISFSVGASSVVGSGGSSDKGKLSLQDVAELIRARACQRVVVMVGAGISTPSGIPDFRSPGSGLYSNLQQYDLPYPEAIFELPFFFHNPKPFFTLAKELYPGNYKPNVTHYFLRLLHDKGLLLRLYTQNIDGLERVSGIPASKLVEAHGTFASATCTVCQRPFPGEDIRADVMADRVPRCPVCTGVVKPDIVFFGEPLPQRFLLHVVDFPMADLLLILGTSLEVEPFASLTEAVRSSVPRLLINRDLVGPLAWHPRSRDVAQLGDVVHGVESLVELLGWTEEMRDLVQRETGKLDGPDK

[4] = target: T4, NAD-dependent protein deacetylase sirtuin-2 (Homo sapiens) (UniProt Q8IXJ6); test: Inhibition of human recombinant GST-tagged SIRT2 preincubated at 200 uM for 5 mins measured after 1 hr by Fluor de Lys-based fluorescence assay
T4 sequence (whole entry): T2 sequence (Q8IXJ6 whole entry)
Method in brief: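 GST-SIRT2 assay with Fluor de Lys KI179 substrate at 0.7 Km (Km 198 μM) and NAD+ at 0.9 Km (Km 547 μM), in HDAC buffer with 1 mg/mL BSA. Substrate, NAD+ and compound (200 μM, DMSO) were preincubated 5 min at RT, then enzyme added for 1 h at 37 °C. Developer plus nicotinamide (2 mM) was added for 45 min at 37 °C. Read at ex 355/em 460 nm; n = 3, SD.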

[5] = target: T4, NAD-dependent protein deacetylase sirtuin-2 (Homo sapiens); test: Inhibition of SIRT2 using RSTGGK(Ac)APRKQ as substrate assessed as inhibition of [14C]nicotinamide release at 200 uM after 1h by TLC
Method in brief: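 Recombinant GST-SIRT2 started the reaction with [carbonyl-14C]NAD+ (43.2 nCi) and acetylated peptide RSTGGK(Ac)APRKQ (196 μM). Buffer was HDAC assay buffer plus 1 mg/mL BSA, with compound at 200 μM final in DMSO. Incubated 1 h at 37 °C. The whole mixture was run on silica TLC in ethanol/2.5 M ammonium acetate (80:20), exposed overnight to X-ray film, and [14C]nicotinamide quantified by densitometry.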

[6] = target: T4, NAD-dependent protein deacetylase sirtuin-2 (Homo sapiens); test: Inhibition of human SIRT2 assessed as inhibition of deacetylation of rat stem cell acetylated alpha-tubulin at 200 uM after 30 to 60 mins by Western blot analysis
Method in brief: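 Acetylated α-tubulin (0.5 μg) isolated from rat stem cells was incubated with recombinant GST-SIRT2, NAD+ (500 μM) and compound (200 μM final, DMSO vehicle) in SIRT assay buffer for 30 or 60 min at 37 °C. Samples were resolved on 10% SDS-PAGE and blotted to nitrocellulose. Probed with anti-acetylated tubulin mAb 6-11B-1 (1:8000, 2 h, RT), then HRP anti-mouse secondary (1:50000, 2 h).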

SMILES | inhibition [1] [%] | IC50 [2] [µM] | inhibition [3] [%] | inhibition [4] [%] | inhibition [5] [%] | inhibition [6]
CCCCCc1cc(=O)c2cc(Cl)cc(Br)c2o1 | < 10 | 5.5 | < 10 | 82 | – | –
CCCCC[C@@H]1CC(=O)c2cc(Cl)cc(Br)c2O1 | < 10 | 4.5 | < 10 | 70 | – | –
CCCC1CC(=O)c2cc(Cl)cc(Br)c2O1 (racemic) | < 10 | 10.6 | < 10 | 76 | – | –
CCCCCC1CC(=O)c2cc(F)cc(F)c2O1 (racemic) | – | – | – | 30 | – | –
CCCCCC1CC(=O)c2cc(Br)cc(Br)c2O1 (racemic) | < 10 | 1.5 | < 10 | 92 | – | –
CCCCCC1CC(=O)c2ccc(F)cc2O1 (racemic) | – | – | – | 18 | – | –
CCCCCC1CC(O)c2cc(Cl)cc(Br)c2O1 (mixture of isomers) | – | – | – | 31 | – | –
CCCCCCCC1CC(=O)c2cc(Cl)cc(Br)c2O1 (racemic) | – | – | – | 57 | – | –
CCCCCC1CC(=O)c2cc(C)cc(C)c2O1 (racemic) | < 10 | 6.2 | < 10 | 83 | – | –
CCCCCC1CC(=O)c2cc(OC)ccc2O1 (racemic) | – | – | – | 20 | – | –
CCCCCC1CC(=O)c2cc(Cl)cc(Br)c2O1 (racemic) | < 10 | 4.3 | < 10 | 88 | 66 | Active
CCCCCC1CC(=O)c2ccccc2O1 (racemic) | – | – | – | 4.9 | – | –
Cc1ccc(S(=O)(=O)n2cc(CCC3CC(=O)c4cc(Cl)cc(Br)c4O3)c3ccccc32)cc1 (racemic) | – | – | – | 27 | – | –
CCCCCC1CCc2cc(Cl)cc(Br)c2O1 (centres undefined) | – | – | – | 38 | – | –
CCCCCC1C=Cc2cc(Cl)cc(Br)c2O1 (centres undefined) | – | – | – | 38 | – | –
CCCCCC1CC(=O)c2cc([N+](=O)[O-])ccc2O1 (racemic) | – | – | – | 58 | – | –
O=c1cc(-c2ccccc2)oc2c(Br)cc(Cl)cc12 | – | – | – | 20 | – | –
CC(C)C1CC(=O)c2cc(Cl)cc(Br)c2O1 (racemic) | – | – | – | 52 | – | –
O=C1CC(CCc2c[nH]c3ccccc23)Oc2c(Br)cc(Cl)cc21 (racemic) | – | – | – | 53 | – | –
O=C1CC(CCc2ccccc2)Oc2c(Br)cc(Cl)cc21 (racemic) | < 10 | 6.8 | 16 | 81 | – | –
CCCCCC1CC(=O)c2cc(Cl)ccc2O1 (racemic) | – | – | – | 55 | – | –
CCCCCC1CC(=O)c2cccc(Br)c2O1 (racemic) | – | – | – | 28 | – | –
CCCCC[C@H]1CC(=O)c2cc(Cl)cc(Br)c2O1 | < 10 | 1.5 | < 10 | 91 | – | –
